Screens (PubChem BioAssay)
Statin myotox sup: suppressors of statin myotoxicity in C2C12 myotubes, primary screen, cell-based, single point, plate reader; actives 0.78% (n = 330,000); AID 602340, 2012; C2C12 myotubes + simvastatin, ATP luminescence, 48 h; scaled: DMSO 0, geranylgeraniol control 100; rescue of ATP level, % at 7.49 µM;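 active = mean ATP rescue above about 67%, or every replicate alone reaching that limit, limit read from the data, passing the limit was not always enough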;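 note: myotubes were challenged with 10 µM simvastatin during compound exposure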
Cneo AK release: Cryptococcus neoformans cell lysis inducers, primary screen, AK release luminescence, single concentration; actives 0.2% (n = 360,000); lysis activity, % at 15 µM; AID 651654, 2012; C. neoformans lysis, adenylate kinase release luminescence, 4 h; normalised: neutral wells 0, clomiphene wells 100;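 active = mean lysis activity across replicates of at least 80%, whatever share of replicates individually reach that level; inactive = mean lysis activity below 80%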
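read-out = cell lysis signal | test system = log-phase Cryptococcus neoformans yeast cells | input = cells at 5 × 10^6 per mL | medium = fresh YPD growth medium | signal = luminescent adenylate kinase detection reagent | timing = 4 h at 37 °C static, read 1 h later | dosing = single dose | controls = Clomiphene as positive lysis control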
Efflux pump mplx: inhibitors of Candida efflux pumps in yeast, primary screen, S. cerevisiae, Nile Red, multiplex. S. cerevisiae Candida pump triplex. inhibition, % at 10 µM. actives 0.44% (n = 330,000);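 active = plate passing quality check with inhibition over a set limit, or well fluorescence over plate mean plus 4 SD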;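 note: Nile Red retained in pooled yeast measured as flow cytometry median fluorescence; higher means more Nile Red kept so more efflux inhibition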
Mot1-301 SUMO: yeast Mot1-301 growth rescue at high temperature, primary screen, SUMOylation pathway inhibitor project, S. cerevisiae, ATP luminescence, 38.5C; actives 1% (n = 320,000); S. cerevisiae Mot1-301 growth rescue; percent above DMSO median, 100 means doubled; AID 2716, 2010; growth rescue, % at 18.8 µM;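 active = every valid replicate shows activation above 250% relative to neutral control wells; inactive = the rest, any valid replicate at or below 250%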
Cmpd fluor yeast: compound fluorescence in yeast efflux pump counter-screen; shares compounds with Efflux pump mplx; fluorescence ratio to DMSO, % at 10 µM; S. cerevisiae AD/pABC3, flow cytometry; actives 4% (n = 1,700);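 active = fluorescence ratio to DMSO above its plate's cutoff, the plate mean ratio plus 5 SD, cut at about 210% in these data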;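 note: unstained yeast with no Nile Red so the signal is compound autofluorescence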
Mdr1 pump inh: inhibitors of Candida albicans Mdr1 efflux, confirmation, flow cytometry, singleplex, Cherry Pick1 set; S. cerevisiae AD/CaMDR1, Nile Red efflux; actives 1% (n = 1,700); shares compounds with Efflux pump mplx; AID 588518, 2011; inhibition, % at 10 µM; in the data active = inhibition above about 26%;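 note: higher means more Nile Red retained so more efflux inhibition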
Cdr2 pump inh: inhibitors of Candida albicans Cdr2 efflux pump, confirmation, S. cerevisiae AD/CaCDR2, flow cytometry, cherry pick 1, singleplex; shares compounds with Efflux pump mplx; Nile Red retention; Nile Red retention ratio vs DMSO, % at 10 µM; actives 4% (n = 1,700); AID 588520, 2011; in the data active = Nile Red retention ratio vs DMSO above about 190%;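 note: higher ratio means more blocking of Cdr2 efflux of the dye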
CaCdr1 efflux inh: inhibitors of Candida albicans Cdr1 efflux pump, confirmation, S. cerevisiae AD/CaCDR1, flow cytometry, cherry pick 1, singleplex. shares compounds with Efflux pump mplx. Nile Red efflux. inhibition, % at 10 µM. actives 1% (n = 1,700);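 active = inhibition above the screen-wide mean plus twice its standard deviation, cut at about 32% in these data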
Large screens that a line does not name were inactive (follow-up assays come after a bar, where shown). A selection: hits, their analogues and other compounds. The true share with any hit is near 1.8%.

CS(=O)(=O)c1ccc2nc(NC(=O)CN3CCN(Cc4ccccc4)CC3)sc2c1	none
Nc1c(C(=O)N/N=C/c2ccc(OCc3ccccc3)cc2)cnn1-c1ccccc1	none (no result: Statin myotox sup)
C[C@H](NC(=O)[C@H]1[C@H](CO)[C@H]2Cn3c(cccc3=O)[C@H]2N1Cc1ccncc1)c1ccccc1	none (no result: Efflux pump mplx, Mot1-301 SUMO)
CCCCC1S/C(=N/N=C/c2ccc(OC)cc2)N(Cc2ccc(OC)cc2)C1=O (centres undefined)	none
Cc1nn(-c2ccc([N+](=O)[O-])cc2)c2c1C(c1ccc(OC(F)F)cc1)N1C(=N2)C(=O)Nc2ccccc21 (centres undefined)	Efflux pump mplx 1.6 (no result: Statin myotox sup, Cneo AK release) | Cmpd fluor yeast inactive | Mdr1 pump inh inactive | Cdr2 pump inh inactive | CaCdr1 efflux inh inactive
CCn1ncc(Br)c1C(=O)Nc1ccc(C(=O)OC(C)C)cc1	none
O=C(Cn1nnc2ccccc21)Nc1ccc(Cl)cn1	none (no result: Statin myotox sup)
Cc1c(NC(C)C)c(=O)n(-c2ccccc2)n1C	none
Cc1ccc(Cl)cc1N(Cc1ccc(C(=O)NCc2cccnc2)cc1)S(=O)(=O)c1ccccc1	none
CN1C(=O)c2cc(NC(=O)c3ccc(C(F)(F)F)cc3)ccc2OC[C@H]2O[C@H](CC(=O)NC3Cc4ccccc4C3)CC[C@H]21	none (no result: Efflux pump mplx, Mot1-301 SUMO)
COc1ccc(Cl)cc1NC(=O)CCCC(=O)c1ccccc1	none
Cc1cc(=O)oc(C)c1C(=O)NCCC(C)C	none
CCOC(=O)CSc1nnc(-c2ccccc2)c(=O)[nH]1	none
CCO[C@H]1OC(C(N)=O)=C[C@@H](c2coc3ccccc3c2=O)[C@@H]1CCCO	none
c1ccc(C(c2ccccc2)c2noc(CN3CCC(c4ccncc4)CC3)n2)cc1	Efflux pump mplx 5.2 | Cmpd fluor yeast inactive | Mdr1 pump inh inactive | Cdr2 pump inh inactive | CaCdr1 efflux inh inactive
CS(=O)(=O)c1ccc(Cl)c(NC(=O)CN2CCCC2c2ccc3c(c2)OCCCO3)c1 (centres undefined)	none
COc1ccccc1NC(=O)N1CCC(C(=O)c2ccc(F)cc2)CC1	Efflux pump mplx 7.5 | Cmpd fluor yeast inactive | Mdr1 pump inh inactive | Cdr2 pump inh inactive | CaCdr1 efflux inh inactive
COc1cc(NC(=O)C2CCCCN2)ccc1OCC(C)C (centres undefined)	Efflux pump mplx 0.5 | Cmpd fluor yeast inactive | Mdr1 pump inh inactive | Cdr2 pump inh inactive | CaCdr1 efflux inh inactive
CC(=O)c1c(N2CCN(C)CC2)[nH]c(-c2ccccc2)nc1=S	Efflux pump mplx 1.5 (no result: Statin myotox sup, Cneo AK release) | Cmpd fluor yeast inactive | Mdr1 pump inh inactive | Cdr2 pump inh inactive | CaCdr1 efflux inh inactive
Cc1ccc(S(=O)(=O)Nc2ccc(-n3cnnn3)cc2)cc1	Efflux pump mplx 0.9 | Cmpd fluor yeast inactive | Mdr1 pump inh inactive | Cdr2 pump inh inactive | CaCdr1 efflux inh inactive
COc1cc(C2c3[nH]c4ccccc4c3C[C@H]3C(=O)N(CCO)CC(=O)N23)cc(OC)c1OC (some centres undefined)	none
Cc1c2ccncc2cc2c1[nH]c1ccccc12	none (no result: Efflux pump mplx, Mot1-301 SUMO) | Cmpd fluor yeast inactive | Mdr1 pump inh inactive | Cdr2 pump inh inactive | CaCdr1 efflux inh inactive
CN(C)C1=NC[C@H](Cc2ccccc2)N1CCc1cccc(F)c1	none
